Data published in the EternaBench riboswitch data.

Tested on: MS2 coat protein
Experiment: apparent Kd, MS2 coat protein; higher = weaker binding; RNA-MaP array; FMN 200 µM where present
How it was run: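 Two titrations, one without ligand and one with constant ligand, were run with SNAP-549-labelled MS2 coat protein from 0.7 or 1.5 nM, doubling to 3 µM. The targets were designs transcribed by stalled E. coli RNA polymerase on Illumina sequencing-chip clusters, in 100 mM Tris-HCl pH 7.5, 80 mM KCl, 4 mM MgCl2, BSA, DTT, yeast tRNA and Tween-20. The apparent Kd is the median of filtered per-cluster binding-curve fits, with green signal normalised to red-channel RNA signal and control-cluster median Fmax.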

[1] = designed as: ON switch for flavin mononucleotide, no ligand
[2] = ligand present: flavin mononucleotide, designed as: ON switch for flavin mononucleotide
[3] = designed as: OFF switch for flavin mononucleotide, no ligand
[4] = ligand present: flavin mononucleotide, designed as: OFF switch for flavin mononucleotide

Row | Sequence | apparent Kd [1] [nM] | apparent Kd [2] [nM] | apparent Kd [3] [nM] | apparent Kd [4] [nM]
1 | CCACGUCACAUUUACAUGAGGAUCACCCAUGUCGAAAGACAUGAGGAUAUGCAUCCUAAUUGGAUGCAGAAGGCAUGGACGUGG | 276 | 274 | – | –
2 | AGAAACUACGAGAAGGACAUGUGGUCCUUCCAAAACAUGAGGAUCACCCAUGUAGGAUAUCGUAGUUUCAGGAUCGUGAGAUCA | – | – | 11.5 | 4.61
3 | GAGCGAAAGCUCAAUGUCGAUAGCAGAAGGACAUGCAAUAACAUGAAAACAUGAGGAUCACCCAUGUAGGAUAUGCUAUCGACU | – | – | 6.65 | 44.5
4 | AUAGCUCUCUAGAAGGUCCAACCAGUAUUCCAUCAGGUAAAUACGGUAGGGAGGAUAUGGGACAUGAGGAUCACCCAUGUGUAG | 42.2 | 25.2 | – | –
5 | CCUCGACAUGAGGAUCACCCAUGUCAGGAUAUUGUGUCUCGGGUUUUUUACCGUUAGGCAAGAAGGGAUGUGUG | – | – | 22.1 | 23.2
6 | ACAUGAUAUGUAGGAUAUCACUACUUGUGUUAUAAAAUUGUAAUUUAGGAUUGAGAAGGACAUUUACAUGAGGAUCACCCAUGU | – | – | 14.7 | 11.6
7 | AUAUGAAAGAUAGGAUAUACUGAGGUUGAAUGGGUAGAAGGAUCGAUAGUGAAGAAUACAUGAGGAUCACCCAUGUUGUGGAUU | 556 | 209 | – | –
8 | UGCCAAGCAGGAUAUGCACGUAAUAACAUGAGGAUCACCCAUGUGACCGAUUUAUAUUCUGCAGAAGGGCUUGGUU | – | – | 138 | 242
9 | GUUAAACAUGAGGAUCACCCAUGUAAGGAUAUGCUGCGGUCGAGAUGAAGUGAAUGCAGCAGAAGGUACAAUUG | – | – | 116 | 99.9
10 | CGUAUAUGGGAGAAGGCAUGUCCCAAAGGGCUAUGAGGAUAUCCUAAGUGUACGCUUUGCGACAUGAGGAUCACCCAUGUAGCA | 10.5 | 6.36 | – | –
11 | UUAUUUAGGUAGGAUAUCGAUAUUAUUCCCUAUCGAGAAGGGUCUACAUGAGGAUCACCCAUGUUAGCAUGUUU | – | – | 22.3 | 22.2
12 | UAUAAACAUGAGGAUCACCCAUGUGAGGAUAUCUAAACCAGAGCGGAUCUCUGGCCCAAGAGAAGGUGCAUGGU | – | – | 34.6 | 146
13 | GUGCUCGUGUAAGGAUAUGCAGCCGUUUCGGCUGCAGAAGGUACUAUAAUACAUGAGGAUCACCCAUGUCUCUAUAAUUUGGUG | 148 | 214 | – | –
14 | CAUUAAUUAAUUAGUUUAUAAAUACAGGAUAUGUUACAUGAGGAUCACCCAUGUUUACAUGGGAUACAGAAGGGUAAAUCAAUA | – | – | 192 | 145
15 | UCGGCGCGAGGAUAUGCGGUUGCUCCCUAGGGUCGGAGCGUACAUGAGGAUCACCCAUGUAGAAGGCGCGCCGC | – | – | 16.2 | 16.3
16 | AAAUGCAAUCAAGGAUAUGUAUUAAAGAUAUGAAAACAUGAGGAUCACCCAUGUAUAUGGUGGGAACAGAAGGUGAAUAAGUAA | – | – | 223 | 200
17 | GCCAUCGCAUGAGGAUAUGCUCCGGUUUCCGGAGCAGAAGGUAUGUCAUAUGACAUGAGGAUCACCCAUGUAGUUAAGAUGGCA | 571 | 54.7 | – | –
18 | GUGGUCAGACAUGAGGAUCACCCAUGUGGAAUAAAUAAGGAACAGGAUAUGGAAUAUAGGAUAUACCAGAAGGGUUGGUUGGUG | 72.3 | 82.4 | – | –
19 | ACAUUGUUAGGAUAUGCUGCUCGUCACUUGCGUGAUGAGUAGCAGAAGGAACAUGAGGAUCACCCAUGUAAAAA | – | – | 33.1 | 44.3
20 | AGCUGUGGCCGAGGAUAUCUAUCUCAUAAAACCGAAAUAUAAUCGGACAUGAGGAUCACCCAUGUAGAGAAGGCGGUCUCAGCA | – | – | 27.6 | 129
21 | CUUUCGUGAGGAUAUGUGGCUUCGAUCGUGAGAUCGAAGCUACAGAAGGCACAUGAGGAUCACCCAUGUUCCUC | – | – | 38.5 | 544
22 | UUAUAAAGUGUGAGGAUAUGCUGGUCGAUAGAUCAGCAGAAGGCACAUGAGGAUCACCCAUGUAAUAUAUUUUU | – | – | 48 | 239
23 | GAGUGACAUGAGGAUCACCCAUGUGAGGAUAUCGGACGGACCUUGUUGGCUUCCGCCGCGAGAAGGCACAUCGG | – | – | 201 | 45
24 | GUUAGUUAAGGAUAUACAGGGAGCCGCGGCGUCUCGCCGCAACAUGAGGAUCACCCAUGUAGAAGGUAGCCAUU | – | – | 31.3 | 66.6
25 | GAUUACAAGUAAGGAUAUGUAUAUGAAACAUAUACAGAAGGUACAUGAGGAUCACCCAUGUUCUUGCAACGCGAAUAUGUAAUC | – | – | 17.2 | 21.6
26 | AAAACGUGAGGAUAUGCACCCACCAAGGUUUUUCGGGUACGACAUGAGGAUCACCCAUGUAGAAGGCACGCAAA | – | – | 27.6 | 21.2
27 | CGCGAACAUGAGGAUCACCCAUGUGAAAAACACAGAGGAUAUGUCGCAUGCGUGUAAAAGACAGAAGGCUGUCGCG | 45.5 | 21.9 | – | –
